From ChEMBL document CHEMBL3244303, “Synthesis of spiro[isobenzofuran-1(3H),4'-piperidines] as potential central nervous system agents. 5. Conformationally mobile analogues derived by furan ring opening” (J Med Chem, 1979)

How the values were obtained:
Mus musculus = test: Antidepressant activity in ip dosed CD1 mouse assessed as inhibition of tetrabenazine methanesulfonate-induced reserpine like behavior administered 30 mins before tetrabenazine methanesulfonate challenge measured after 30 mins; type: functional
In short: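 Male CD-1 mice, groups of five, given test compound ip; tetrabenazine methanesulfonate 40 mg/kg ip 30 min later; after a further 30 min mice placed in individual containers and ptosis scored on a three-point scale (eyes closed = 2).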

Transporter = Transporter (Rattus norvegicus, UniProt Q63380); test: Inhibition of NET-mediated norepinephrine uptake in rat brain synaptosomes; type: subcellular
Sequence of Transporter (Q63380 whole entry): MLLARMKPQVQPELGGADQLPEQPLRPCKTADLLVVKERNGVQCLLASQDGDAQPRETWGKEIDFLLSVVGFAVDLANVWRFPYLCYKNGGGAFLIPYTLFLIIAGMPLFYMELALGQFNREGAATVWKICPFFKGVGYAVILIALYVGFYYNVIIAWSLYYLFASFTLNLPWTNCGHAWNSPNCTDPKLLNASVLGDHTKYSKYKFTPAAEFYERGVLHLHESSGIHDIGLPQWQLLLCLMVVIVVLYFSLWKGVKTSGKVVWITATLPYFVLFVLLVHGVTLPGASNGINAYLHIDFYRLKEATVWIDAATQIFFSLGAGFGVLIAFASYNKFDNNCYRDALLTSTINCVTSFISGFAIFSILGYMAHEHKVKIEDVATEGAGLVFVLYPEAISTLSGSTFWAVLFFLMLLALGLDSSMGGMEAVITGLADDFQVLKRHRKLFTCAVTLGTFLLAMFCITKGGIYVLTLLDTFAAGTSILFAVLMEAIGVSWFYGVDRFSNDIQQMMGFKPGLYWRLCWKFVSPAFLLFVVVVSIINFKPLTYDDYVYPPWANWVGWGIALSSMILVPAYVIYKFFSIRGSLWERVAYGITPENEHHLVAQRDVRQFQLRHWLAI

Row | Structure (SMILES) | ED50 (Mus musculus) | IC50 (Transporter)
1 | Br.CN1CCC(c2ccccc2Cc2ccc(F)cc2)CC1 | 4.9 mg/kg | –
2 | Br.COc1ccc(Cc2ccccc2C2CCN(C)CC2)cc1 | > 20 mg/kg | –
3 | CN1CCC(c2ccccc2Cc2ccc(O)cc2)CC1 | > 20 mg/kg | –
4 | Br.c1ccc(CCN2CCC(c3ccccc3Cc3ccccc3)CC2)cc1 | 10.8 mg/kg | –
5 | Br.Fc1ccc(Cc2ccccc2C2CCNCC2)cc1 | 1.5 mg/kg | –
6 | COc1ccc(Cc2ccccc2C2CCNCC2)cc1.Cl | 7.1 mg/kg | –
7 | Oc1ccc(Cc2ccccc2C2CCNCC2)cc1 | 1.2 mg/kg | –
8 | ON1CCC(c2ccccc2Cc2ccccc2)CC1 | 7.3 mg/kg | –
9 | O=C(Oc1ccccc1)N1CCC(c2ccccc2Cc2ccccc2)CC1 | > 20 mg/kg | –
10 | CN1CCC(O)(c2ccccc2Cc2ccccc2)CC1 | 18 mg/kg | –
11 | CN1CCC(O)(c2cccc(Cc3ccccc3)c2)CC1 | > 20 mg/kg | –
12 | CN1CCC(O)(c2ccc(Cc3ccccc3)cc2)CC1 | > 20 mg/kg | –
13 | COc1ccc(Cc2ccccc2C2(O)CCN(C)CC2)cc1 | > 20 mg/kg | –
14 | Cl.OC1(c2ccccc2Cc2ccccc2)CCN(Cc2ccccc2)CC1 | > 20 mg/kg | –
15 | OC1(c2ccccc2Cc2ccccc2)CCN(CCc2ccccc2)CC1 | > 20 mg/kg | –
16 | CC(=O)OC1(c2ccccc2Cc2ccccc2)CCN(C)CC1.Cl | > 20 mg/kg | –
17 | CC(=O)OC1(c2cccc(Cc3ccccc3)c2)CCN(C)CC1.Cl | > 20 mg/kg | –

Row | Structure (SMILES) | ED50 (Mus musculus) | IC50 (Transporter)
18 | CC(=O)OC1(c2ccccc2Cc2ccccc2)CCN(Cc2ccccc2)CC1.Cl | > 20 mg/kg | –
19 | COC1(c2ccccc2Cc2ccccc2)CCN(C)CC1.Cl | > 20 mg/kg | –
20 | COC1(c2ccccc2Cc2ccccc2)CCNCC1 | 7.8 mg/kg | –
21 | Br.CN1CC=C(c2cccc(Cc3ccccc3)c2)CC1 | > 20 mg/kg | –
22 | Br.CN1CC=C(c2ccc(Cc3ccccc3)cc2)CC1 | > 20 mg/kg | –
23 | Br.COc1ccc(Cc2ccccc2C2=CCN(C)CC2)cc1 | > 20 mg/kg | –
24 | C1=C(c2ccccc2Cc2ccccc2)CCN(Cc2ccccc2)C1.Cl | > 20 mg/kg | –
25 | C1=C(c2ccccc2Cc2ccccc2)CCN(CCc2ccccc2)C1 | > 20 mg/kg | –
26 | Cl.c1ccc(COC2(c3ccccc3)CCNCC2)cc1 | 10.1 mg/kg | –
27 | Cl.c1ccc(COC2(c3ccccc3)CCN(CC3CC3)CC2)cc1 | 6.3 mg/kg | –
28 | CCOC(=O)N1CCC(OCc2ccccc2)(c2ccccc2)CC1 | > 20 mg/kg | –
29 | CN1CCC(OCc2ccccc2)(c2ccccc2)CC1.Cl | 6.2 mg/kg | –
30 | c1ccc(CCN2CCC(OCc3ccccc3)(c3ccccc3)CC2)cc1 | > 20 mg/kg | –
31 | c1ccc(C2OC3(CCNCC3)c3ccccc32)cc1 (centres undefined) | – | 10 nM
32 | CN(C)CCC=C1c2ccccc2CCc2ccccc21 [AMITRIPTYLINE] | 1.9 mg/kg | –
33 | CNCCCN1c2ccccc2CCc2ccccc21 [DESIPRAMINE] | 0.8 mg/kg | –
34 | CN(C)CCCN1c2ccccc2CCc2ccccc21 [IMIPRAMINE] | 1.3 mg/kg | –
